The test system of one data set is L5178Y. Kind of data set: Cytotoxicity against mouse L5178Y cells assessed as reduction in cell viability incubated for 72 hrs by MTT assay. The format is functional, cell-based. The procedure, abridged:
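Murine L5178Y lymphoma cells were the cells tested, with kahalalide F run in parallel as the positive control. The read-out was IC50.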
(Tetrazolium assays rely on reduction of a dye to a coloured formazan, in cell work by metabolically active cells.)

A further data set relates to A2780. Kind of data set: Cytotoxicity against human A2780 cells assessed as reduction in cell viability incubated for 72 hrs by MTT assay. The format is functional, cell-based.
The subject of another data set is HEK293. Nature of the data set: Cytotoxicity against HEK293 cells assessed as reduction in cell viability incubated for 72 hrs by MTT assay. The class given is cell-based. As to conditions: Homo sapiens, HEK293, 72 h; call rule not given here.
In another data set the test system is J82. Kind of data set: Cytotoxicity against human J82 cells assessed as reduction in cell viability incubated for 72 hrs by high content analysis based fluorescent live/dead assay. The class given is functional. The procedure, abridged: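 J82 bladder cancer cells were analysed by fluorescent live/dead staining. An imaging system gave direct counts of live and dead cells, and IC50 values were derived from these counts.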

Data set [1] can be described thus: Selectivity index, ratio of IC50 for HEK293 cells to IC50 for human A2780 cells. The class given is toxicity. As to conditions: HEK293 cells versus A2780 cells, read-out: Ratio IC50. Put shortly:
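Selectivity index is the IC50 against HEK-293 cells divided by the IC50 against A2780 ovarian cancer cells, each from this paper's cytotoxicity testing.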

The mark [2] stands for this setting: Mus musculus, L5178Y, 72 h, read-out: IC50.
[3] abbreviates: Homo sapiens, A2780, 72 h, read-out: IC50.
Where [4] appears, read: Homo sapiens, J82, 72 h, read-out: IC50.

Experimental findings from ChEMBL document CHEMBL4392865, “Indole Diterpenoids from an Endophytic Penicillium sp” (J Nat Prod, 2019) are described below.

For orientation: IC50 means the concentration that gives 50% inhibition. Regarding `CC(C)=CCc1ccc2[nH]c3c(c2c1)C[C@@H]1CC[C@@]2(O)C4=CC(=O)[C@@H](C(C)(C)O)O[C@H]4CC[C@]2(C)[C@@]31C`, the IC50 with L5178Y (setting [2]) is 12.9 µM; in the data set with A2780 (a2780), “Not Active”.
Consider `CC(C)(O)[C@H]1O[C@@]2(O)CC[C@@]3(C)[C@@H](CC[C@H]4Cc5c([nH]c6ccccc56)[C@@]43C)C2=CC1=O`, for which the IC50 in the data set with L5178Y (setting [2]) was 6.2 µM; in the data set on A2780 (a2780), “Not Active”; in the data set on HEK293, 39.8 µM.
`CC1(C)CC2=C(Cc3cc4c5c([nH]c4cc32)[C@@]2(C)[C@@H](CC[C@@]3(O)C4=CC(=O)[C@@H](C(C)(C)O)OC4=CC[C@@]32C)C5)C(C)(C)O1`: the IC50 stood at 8.1 µM in the data set with L5178Y (setting [2]), 7.8 µM in the data set with A2780 (setting [3]), 31.7 µM with J82 (setting [4]) and 37.4 µM in the data set with HEK293. Further, the selectivity ratio in data set [1] was 4.8.
For `CC1(C)CC2=C(Cc3cc4c(cc32)NC(=O)[C@@]2(C)[C@@H](CC[C@@]3(O)C5=CC(=O)[C@@H](C(C)(C)O)O[C@H]5CC[C@@]32C)CC4=O)C(C)(C)O1`, the IC50 with L5178Y (setting [2]) was determined as 7.6 µM; with A2780 (setting [3]), 11.9 µM; with J82 (setting [4]) it was 29.4 µM; with HEK293, 28.3 µM. In addition, the selectivity ratio in data set [1] was determined as 2.4.
On to `CO[C@]12CC[C@@]3(C)[C@@](O)(CC[C@H]4Cc5c([nH]c6cc7c(cc56)CC5=C7CC(C)(C)OC5(C)C)[C@@]43C)C1=CC(=O)[C@@H](C(C)(C)O)O2`, for which the figures for the IC50 entry with L5178Y (l5178y), in the data set on A2780 (setting [3]) and in the data set with J82 (setting [4]) were “Not Active”, 32.2 µM and 96.7 µM, respectively.
In the case of `CC(C)(O)[C@H]1O[C@@]2(O)CC[C@@]3(C)C(=CC[C@H]4Cc5c([nH]c6ccccc56)[C@@]43C)C2=CC1=O`, the IC50 with L5178Y (setting [2]) was 5.3 µM; with A2780 (a2780), “Not Active”; in the data set with HEK293, 27.9 µM.
`CC(C)(O)[C@H]1O[C@H]2CC[C@@]3(C)[C@@H](CC[C@H]4Cc5c([nH]c6ccccc56)[C@@]43C)C2=C[C@H]1O`: the values for the IC50 entry in the data set with L5178Y (l5178y) and with A2780 (setting [3]) were “Not Active” and 28.5 µM, respectively.
With `CC1(C)O[C@@]23CC[C@@]4(C)C(=CC[C@H]5Cc6c([nH]c7ccccc67)[C@@]54C)C2=CC(=O)[C@@H]1O3`, the IC50 came out at 5.3 µM in the data set with L5178Y (setting [2]), 12.2 µM with A2780 (setting [3]), 42.1 µM in the data set with J82 (setting [4]) and 21.7 µM with HEK293. In data set [1], the selectivity ratio was 1.8.
For the compound `CO[C@]12CC[C@@]3(C)[C@@](O)(CC[C@H]4Cc5c([nH]c6ccccc56)[C@@]43C)C1=CC(=O)[C@@H](C(C)(C)O)O2`, the values for the IC50 result with L5178Y (l5178y), with A2780 (setting [3]) and in the data set on J82 (setting [4]) were “Not Active”, 12.2 µM and 55.3 µM, respectively.
Turning to `CC1(C)CC2=C(Cc3cc4c5c([nH]c4cc32)[C@@]2(C)[C@@H](CC[C@@]3(O)C4=CC(=O)[C@@H](C(C)(C)O)O[C@H]4CC[C@@]32C)C5)C(C)(C)O1`, the IC50 is 10.9 µM with L5178Y (setting [2]) and 12.8 µM with A2780 (setting [3]).
For `CO[C@]12CC[C@@]3(C)[C@@](O)(CC[C@H]4CC(=O)c5cc6c(cc5NC(=O)[C@@]43C)C3=C(C6)C(C)(C)OC(C)(C)C3)C1=CC(=O)[C@@H](C(C)(C)O)O2`, the IC50 entry in the data set on L5178Y (l5178y) is “Not Active”; with A2780 (setting [3]), 19.4 µM; with J82 (setting [4]) it was 73 µM.
For `CC(C)=CCc1ccc2[nH]c3c(c2c1)C[C@@H]1CC[C@@]2(O)C4=CC(=O)[C@@H]5O[C@@]4(CC[C@]2(C)[C@@]31C)OC5(C)C`, the results for the IC50 result with L5178Y (l5178y) and with A2780 (setting [3]) were “Not Active” and 19.8 µM, respectively.
Take `CC1(C)O[C@@]23CC[C@]4(C)c5cc6[nH]c7ccccc7c6cc5CC[C@H]4C2=CC(=O)[C@@H]1O3`: the IC50 came out at 3.6 µM with L5178Y (setting [2]), 8.7 µM with A2780 (setting [3]), 40.6 µM with J82 (setting [4]) and 28.5 µM in the data set on HEK293. Moreover, the selectivity ratio in data set [1] was 3.3.
`CC1(C)CC2=C(Cc3cc(C(=O)C[C@@H]4CC[C@@]5(O)C6=CC(=O)[C@@H](C(C)(C)O)O[C@H]6CC[C@]5(C)[C@@]4(C)C(=O)O)c(N)cc32)C(C)(C)O1`: the figures for the IC50 result in the data set on L5178Y (l5178y), in the data set with A2780 (setting [3]) and with J82 (j82) were “Not Active”, 51.5 µM and “Not Active”, respectively.
As to `CC(C)(O)[C@H]1O[C@H]2CC[C@@]3(C)[C@@H](CC[C@H]4Cc5c([nH]c6ccccc56)[C@@]43C)C2=CC1=O` [DEHYDROXYPAXILLINE], the IC50 result was “Not Active” in the data set on L5178Y (l5178y) and 17.1 µM in the data set on A2780 (setting [3]).
For the compound `CC(C)=CCC[C@]1(C)[C@@H](O)CC[C@@]2(C)[C@H]1CC[C@H]1Cc3c([nH]c4ccccc34)[C@@]12C` [EMINDOLE SB], the figures for the IC50 in the data set with L5178Y (setting [2]), in the data set with A2780 (setting [3]) and in the data set on HEK293 were 18.3 µM, 8.2 µM and 44.6 µM, respectively. In addition, the selectivity ratio in data set [1] came out at 5.4.
Turning to `CC(C)(O)[C@@H]1CC[C@]2(C)[C@H](CC[C@@]3(C)[C@H]2CC[C@H]2Cc4c([nH]c5ccccc45)[C@@]23C)O1` [PASPALINE], the figures for the IC50 entry with L5178Y (l5178y), in the data set with A2780 (setting [3]) and in the data set on HEK293 were “Not Active”, 5.3 µM and 43 µM, respectively. In data set [1], the selectivity ratio came out at 8.1.
